Data published in ChEMBL document CHEMBL3425440, “ent-Kaurane Diterpenoids from Chinese Liverworts and Their Antitumor Activities through Michael Addition As Detected in Situ by a Fluorescence Probe” (J Med Chem, 2015).

Key:
K562 = assay: Cytotoxicity against human K562 cells assessed as cell viability after 24 hrs by MTT assay; type: functional, cell-based; details: K562, 24 h
How it was run: (§1)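 Cells grown to about 50−70% confluence at 37 °C, 5% CO2, then exposed to compounds 24 h (DMSO vehicle control, cisplatin positive control). MTT (5 mg/mL stock) added for 4 h, formazan dissolved in DMSO, absorbance read at 570 nm. IC50 derived from percent viability; at least three independent experiments, mean ± SD.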

[1] = Cytotoxicity against human HL60 cells assessed as cell viability after 24 hrs by MTT assay; type: functional, cell-based; details: HL-60, 24 h; how it was run: as §1
[2] = Cytotoxicity against human RWPE1 cells assessed as cell viability after 24 hrs by MTT assay; type: cell-based; details: RWPE-1, 24 h; how it was run: as §1
LoVo = assay: Cytotoxicity against human LoVo cells assessed as cell viability after 24 hrs by MTT assay; type: functional, cell-based; how it was run: as §1
[3] = Cytotoxicity against human PC3 cells assessed as cell viability after 24 hrs by MTT assay; type: functional, cell-based; details: PC-3, 24 h; how it was run: as §1
[4] = Cytotoxicity against human SKOV3 cells assessed as cell viability after 24 hrs by MTT assay; type: functional, cell-based; details: SK-OV-3, 24 h; how it was run: as §1
LNCaP = assay: Cytotoxicity against human LNCAP cells assessed as cell viability after 24 hrs by MTT assay; type: functional, cell-based; how it was run: as §1
NCI-H1299 = assay: Cytotoxicity against human NCI-H1299 cells assessed as cell viability after 24 hrs by MTT assay; type: functional, cell-based; details: NCI-H1299, 24 h; how it was run: as §1
DU-145 = assay: Cytotoxicity against human DU145 cells assessed as cell viability after 24 hrs by MTT assay; type: functional, cell-based; details: DU-145, 24 h; how it was run: as §1
MDA-MB-231 = assay: Cytotoxicity against human MDA-MB-231 cells assessed as cell viability after 24 hrs by MTT assay; type: functional, cell-based; details: MDA-MB-231, 24 h; how it was run: as §1
[5] = Cytotoxicity against human SH-SY5Y cells assessed as cell viability after 24 hrs by MTT assay; type: functional, cell-based; how it was run: as §1
[6] = Cytotoxicity against human Saos2 cells assessed as cell viability after 24 hrs by MTT assay; type: functional, cell-based; details: SAOS-2, 24 h; how it was run: as §1
[7] = Cytotoxicity against human A172 cells assessed as cell viability after 24 hrs by MTT assay; type: functional, cell-based; details: A 172, 24 h; how it was run: as §1
[8] = Cytotoxicity against human T24 cells assessed as cell viability after 24 hrs by MTT assay; type: functional, cell-based; details: T-24, 24 h; how it was run: as §1

SMILES	IC50 (K562) [µM]	IC50 [1] [µM]	IC50 [2] [µM]	IC50 (LoVo) [µM]	IC50 [3] [µM]	IC50 [4] [µM]	IC50 (LNCaP) [µM]	IC50 (NCI-H1299) [µM]	IC50 (DU-145) [µM]	IC50 (MDA-MB-231) [µM]	IC50 [5] [µM]	IC50 [6] [µM]	IC50 [7] [µM]	IC50 [8] [µM]
C=C1[C@@H]2CC(=O)[C@H]3[C@]4(C)CCCC(C)(C)[C@H]4[C@@H](O)[C@@H](O)[C@]3(C2)[C@@H]1O	> 50	> 50	> 50	> 50	> 50	> 50	> 50	> 50	> 50	> 50	> 50	> 50	> 50	> 50
C=C1C(O)[C@@]23CC[C@H]4[C@@](C)(CCC[C@@]4(C)C(=O)OCCBr)[C@@H]2CC[C@]1(O)C3 (stereo partly specified)	> 50	> 50	> 50	> 50	> 50	> 50	> 50	> 50	> 50	> 50	> 50	> 50	> 50	> 50
C=C1[C@@H]2CC[C@H]3[C@]4(C)CCCC(C)(C)[C@H]4[C@@H](O)C[C@]3(C2)[C@@H]1O	> 50	> 50	> 50	> 50	> 50	> 50	> 50	> 50	> 50	> 50	> 50	> 50	> 50	> 50
C[C@@H]1C(=O)[C@H]2C[C@]1(O)CC1=C2[C@]2(C)CCC[C@@](C)(CO)[C@H]2CC1	> 50	> 50	> 50	> 50	> 50	> 50	> 50	> 50	> 50	> 50	> 50	> 50	> 50	> 50
C=C1[C@@H]2CC(=O)[C@H]3[C@]4(C)CCCC(C)(C)[C@H]4C[C@@H](O)[C@]3(C2)[C@@H]1O	> 50	> 50	> 50	> 50	> 50	> 50	> 50	> 50	> 50	> 50	> 50	> 50	> 50	> 50
C=C1[C@@H]2CC[C@H]3[C@]4(C)CCCC(C)(C)[C@H]4C[C@@H](O)[C@]3(C2)[C@@H]1O	> 50	> 50	> 50	> 50	> 50	> 50	> 50	> 50	> 50	> 50	> 50	> 50	> 50	> 50
C=C1C(O)[C@@]23CC[C@H]4[C@@](C)(CCC[C@@]4(C)C(=O)O)[C@@H]2CC[C@]1(O)C3 (stereo partly specified)	> 50	> 50	> 50	> 50	> 50	> 50	> 50	> 50	> 50	> 50	> 50	> 50	> 50	> 50
C[C@H]1C(=O)[C@@]23CC[C@@H]4[C@@](C)(C=O)CCC[C@@]4(C)C2=CC[C@]1(O)C3	> 50	> 50	> 50	> 50	> 50	> 50	> 50	> 50	> 50	> 50	> 50	> 50	> 50	> 50
C=C1[C@@H]2CC(=O)[C@H]3[C@]4(C)CCCC(C)(C)[C@H]4CC[C@]3(C2)[C@@H]1O	> 50	> 50	> 50	> 50	> 50	> 50	> 50	> 50	> 50	> 50	> 50	> 50	> 50	> 50
C[C@H]1C(=O)[C@@]23CC[C@@H]4[C@@](C)(CO)CCC[C@@]4(C)C2=CC[C@]1(O)C3	> 50	> 50	> 50	> 50	> 50	> 50	> 50	> 50	> 50	> 50	> 50	> 50	> 50	> 50
C[C@@H]1C(=O)[C@@]23CC[C@@H]4C(C)(C)CCC[C@@]4(C)[C@@H]2[C@@H](O)C[C@@H]1C3	> 50	> 50	> 50	> 50	> 50	> 50	> 50	> 50	> 50	> 50	> 50	> 50	> 50	> 50
C=C1C(=O)[C@H]2C[C@@H]1CC1=C2[C@]2(C)CCC[C@](C)(CO)[C@H]2CC1	41.7	23.6	> 50	35.2	> 50	> 50	> 50	> 50	> 50	> 50	33.8	35.5	> 50	49.1
C=C1[C@@H]2CC[C@H]3[C@]4(C)CCC[C@@](C)(CO)[C@H]4CC[C@]3(C2)[C@@H]1O	> 50	> 50	> 50	> 50	> 50	> 50	> 50	> 50	> 50	> 50	> 50	> 50	> 50	> 50
C=C1[C@@H]2CC[C@@H]3[C@@](CC[C@@H]4C(C)(C)CC[C@H](O)[C@]43C)(C2)[C@H]1O	> 50	> 50	> 50	> 50	> 50	> 50	> 50	> 50	> 50	> 50	> 50	> 50	> 50	> 50
C=C1[C@@H]2CC[C@H]3[C@]4(C)CCCC(C)(C)[C@H]4C[C@@H](O)[C@]3(C2)[C@H]1O	> 50	> 50	> 50	> 50	> 50	> 50	> 50	> 50	> 50	> 50	> 50	> 50	> 50	> 50
C=C1[C@@H](O)[C@@]23CC[C@@H]4C(C)(C)CCC[C@@]4(C)[C@@H]2CC[C@@H]1[C@H]3O	> 50	> 50	> 50	> 50	> 50	> 50	> 50	> 50	> 50	> 50	> 50	> 50	> 50	> 50
C=C1C[C@]23C[C@H]1CC[C@H]2[C@@]1(C)[C@H](C[C@H]3OC(C)=O)C(C)(C)CC[C@@H]1O	> 50	> 50	> 50	> 50	> 50	> 50	> 50	> 50	> 50	> 50	> 50	> 50	> 50	> 50
C[C@H]1C(=O)[C@@]23CC[C@@H]4[C@](C)(CO)CCC[C@@]4(C)C2=CC[C@]1(O)C3	> 50	> 50	> 50	> 50	> 50	> 50	> 50	> 50	> 50	> 50	> 50	> 50	> 50	> 50
C[C@@H]1C(=O)[C@@]23CC[C@@H]4[C@@](C)(CO)CCC[C@@]4(C)C2=CC[C@]1(O)C3	> 50	> 50	> 50	> 50	> 50	> 50	> 50	> 50	> 50	> 50	> 50	> 50	> 50	> 50
